Experimental data: article PMC3331960 (Nature chemical biology, 2012)
Each block holds one molecule with its values, some of them ahead of it.

Columns and labels:
[1] = target: T1, TIR1-IAA7 interaction (Arabidopsis thaliana, UniProt Q38825+Q570C0); assay: LexA yeast two-hybrid, auxin-induced TIR1-IAA7 interaction; assay type: cell-based; settings: 50 μM auxins in selective media
T1 sequence (Q570C0 1-594): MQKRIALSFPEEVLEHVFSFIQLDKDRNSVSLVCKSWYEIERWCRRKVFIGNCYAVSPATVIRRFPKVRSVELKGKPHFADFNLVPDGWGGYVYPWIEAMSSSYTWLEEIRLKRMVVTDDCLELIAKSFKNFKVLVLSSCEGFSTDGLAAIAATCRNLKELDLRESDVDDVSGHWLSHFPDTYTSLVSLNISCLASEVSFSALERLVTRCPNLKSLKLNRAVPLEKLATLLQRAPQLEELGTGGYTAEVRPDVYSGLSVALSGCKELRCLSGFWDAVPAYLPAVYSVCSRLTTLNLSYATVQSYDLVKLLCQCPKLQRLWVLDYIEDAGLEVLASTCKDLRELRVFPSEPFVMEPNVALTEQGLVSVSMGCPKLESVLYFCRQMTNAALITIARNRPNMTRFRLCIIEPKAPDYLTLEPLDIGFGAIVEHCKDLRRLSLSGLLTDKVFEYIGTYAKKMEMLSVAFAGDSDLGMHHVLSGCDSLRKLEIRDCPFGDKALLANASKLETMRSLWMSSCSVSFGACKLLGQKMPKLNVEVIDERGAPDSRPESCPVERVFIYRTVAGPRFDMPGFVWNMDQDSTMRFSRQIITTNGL
T1 sequence (Q38825 1-243): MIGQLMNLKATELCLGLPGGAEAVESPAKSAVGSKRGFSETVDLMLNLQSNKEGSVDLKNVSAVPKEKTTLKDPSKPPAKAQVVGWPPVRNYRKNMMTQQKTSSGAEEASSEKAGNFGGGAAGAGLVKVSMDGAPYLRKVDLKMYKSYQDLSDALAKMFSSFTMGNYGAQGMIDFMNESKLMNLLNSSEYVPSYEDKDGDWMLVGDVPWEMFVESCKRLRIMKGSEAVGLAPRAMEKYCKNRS

[2] = target: TIR1-IAA7 DII (Arabidopsis thaliana, UniProt Q38825+Q570C0, DEL96-243); assay: Surface plasmon resonance, TIR1 over immobilized IAA7 DII peptide; assay type: binding; settings: for TIR1 association with the DII peptide (SPR): co-injection of TIR1 with auxin, vs no auxin
[3] = target: T2, TIR1-IAA7 (Arabidopsis thaliana, UniProt Q38825+Q570C0); assay: [3H]-IAA radioligand binding; settings: Ki (Mean ± SEM), TIR1-IAA7, cold competitor vs [3H] IAA
T2 sequence (Q570C0 1-594): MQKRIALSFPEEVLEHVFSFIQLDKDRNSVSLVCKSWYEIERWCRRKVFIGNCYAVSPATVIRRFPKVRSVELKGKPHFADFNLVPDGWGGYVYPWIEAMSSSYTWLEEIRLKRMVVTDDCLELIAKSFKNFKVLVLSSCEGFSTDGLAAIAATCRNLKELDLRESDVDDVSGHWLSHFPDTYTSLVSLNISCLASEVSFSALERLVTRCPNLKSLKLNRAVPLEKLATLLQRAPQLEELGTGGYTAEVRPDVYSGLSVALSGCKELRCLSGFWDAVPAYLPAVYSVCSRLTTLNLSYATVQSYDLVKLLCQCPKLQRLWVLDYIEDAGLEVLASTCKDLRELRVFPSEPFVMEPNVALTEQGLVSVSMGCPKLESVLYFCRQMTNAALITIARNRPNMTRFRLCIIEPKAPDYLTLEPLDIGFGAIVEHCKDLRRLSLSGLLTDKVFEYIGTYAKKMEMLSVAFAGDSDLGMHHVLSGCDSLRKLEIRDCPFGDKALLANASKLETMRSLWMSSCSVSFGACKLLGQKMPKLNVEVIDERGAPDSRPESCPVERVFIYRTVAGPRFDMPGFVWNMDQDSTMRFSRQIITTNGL
T2 sequence (Q39255 1-160 partner): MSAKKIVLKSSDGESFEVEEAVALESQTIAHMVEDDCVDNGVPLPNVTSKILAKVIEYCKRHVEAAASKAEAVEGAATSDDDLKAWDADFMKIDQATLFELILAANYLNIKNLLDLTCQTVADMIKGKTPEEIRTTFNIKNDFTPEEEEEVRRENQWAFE
T2 sequence (Q38825 1-243): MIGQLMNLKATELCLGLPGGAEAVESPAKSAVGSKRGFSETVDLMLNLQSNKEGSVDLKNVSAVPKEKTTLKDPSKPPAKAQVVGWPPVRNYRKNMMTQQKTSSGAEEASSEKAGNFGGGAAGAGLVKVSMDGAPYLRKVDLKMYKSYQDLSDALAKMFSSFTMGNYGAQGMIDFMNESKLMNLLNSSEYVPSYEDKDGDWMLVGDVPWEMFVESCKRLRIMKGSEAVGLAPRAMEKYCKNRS
Procedure, shortened: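 ASK1-TIR1 or ASK1-AFB5 (0.44 μg, insect cells) with E. coli GST-IAA7 (1:10 molar), >1 h at 4°C in pH 8.0 Tris binding buffer. KD from [³H]-IAA saturation binding. Ki from competition with cold 1-NAA, 2,4-D or picloram against fixed [³H]-IAA (5–100 nM), fitted to a one-site competition model by nonlinear regression. Filter binding with scintillation read-out; triplicates.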

[4] = system: Arabidopsis wild type plants (Col-0); assay: Root elongation assay of seedlings; assay type: in vivo, Arabidopsis thaliana; settings: 40 or 80 nM 2,4-D, 4 days, Col-0 seedlings
Procedure, shortened: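 Seedlings grown 5 days on MS medium, then transferred to medium with 2,4-D. Root elongation was measured after 4 more days and expressed as a proportion of growth without auxin. Col-0, tir1-1 and tir1-1 afb2-3 were tested; error bars are STDEV.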

TIR1 association with the DII peptide (SPR) [2]: enhanced association with the peptide
SMILES: O=C(O)Cc1cccc2ccccc12 [1-NAA, 1-naphthaleneacetic acid]
TIR1-IAA7 interaction in yeast (β-galactosidase expression) [1]: promoted TIR1-IAA7 interaction, but not to the same extent as IAA

SMILES: O=C(O)COc1ccc(Cl)cc1Cl [2,4-D, 2,4-dichlorophenoxyacetic acid]
Ki [3]: 248 to 1000 nM
TIR1-IAA7 interaction in yeast (β-galactosidase expression) [1]: promoted TIR1-IAA7 interaction, but not to the same extent as IAA
root elongation [4]: inhibits root growth elongation
dissociation of the TIR1-IAA7 DII complex (SPR) ([2]; 50 μM ligand concentration): much more rapid dissociation rate
TIR1 association with the DII peptide (SPR) [2]: enhanced association with the peptide
